Our source for the IC50 values is article PMC4131791 (Memórias do Instituto Oswaldo Cruz, 2014).

As a reminder, the IC50 is the point on the concentration scale where inhibition reaches its midpoint.

Values after ≈ are worked out from the molar mass of the structure shown.

This assay has as its system Trypanosoma cruzi (Tulahuen strain) expressing β-galactosidase, trypomastigote and amastigote forms. It counts as cell-based. To be noted: L929, read-out: IC50 of the positive control. The procedure, abridged:
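L929 fibroblasts were seeded at 4,000/well in phenol red-free RPMI-1640 with 10% FBS and glutamine, then left overnight at 37 °C with 5% CO2. Cells were infected with β-galactosidase Tulahuen trypomastigotes at 40,000/well for 2 h, and free parasites were washed out. After 48 h, test compound (about 100-2 µM, triplicate, from DMSO stocks) was added. After seven days of culture, 100 µM CPRG with 0.1% Nonidet P-40 was added overnight at 37 °C and A570 read. Results were expressed as % growth inhibition, with IC50 by linear interpolation. Benznidazole served as positive control.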

Regarding `O=C(Cn1ccnc1[N+](=O)[O-])NCc1ccccc1` [Benznidazole, benznidazole], the IC50 was determined as 1 µg/mL (≈ 3.84 µM).
